In ChEMBL document CHEMBL2440012, “Design, synthesis and anticonvulsant properties of new N-Mannich bases derived from 3-phenylpyrrolidine-2,5-diones” (Bioorg Med Chem, 2013):
Activity calls are given as the source filed them. The rule behind the calls is not given here.

Key:
[1] = tested on: Mus musculus; assay: Neurotoxicity in ip dosed albino CF1 mouse assessed as minimum motor impairment in half or more animals measured after 4 hrs by rotorod test; format: toxicity, organism-based; conditions: in vivo
Procedure, shortened: (§1)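 Male CF-1 mice given ip suspension in 0.5% methylcellulose/water at 30, 100 and 300 mg/kg; MES, scPTZ (pentylenetetrazole 85 mg/kg sc, CD97 dose for clonic seizures ≥5 s) and rotarod (inability to hold balance 1 min in each of three trials) assessed at 0.5 and 4 h; value is minimum dose active in half or more animals.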

[2] = tested on: Mus musculus; assay: Neurotoxicity in ip dosed albino CF1 mouse assessed as minimum motor impairment in half or more animals measured after 0.5 hrs by rotorod test; format: toxicity, organism-based; conditions: in vivo; procedure, shortened: as §1
[3] = tested on: Mus musculus; assay: Anticonvulsant activity in albino CF1 mouse assessed as protection against subcutaneous pentylenetetrazole-induced convulsion at 300 mg/kg, ip measured after 4 hrs; format: functional, organism-based; set-up: dose 300 mg/kg; procedure, shortened: as §1
[4] = tested on: Mus musculus; assay: Anticonvulsant activity in albino CF1 mouse assessed as protection against subcutaneous pentylenetetrazole-induced convulsion at 300 mg/kg, ip measured after 0.5 hrs; format: functional, organism-based; set-up: dose 300 mg/kg; procedure, shortened: as §1
[5] = tested on: Mus musculus; assay: Anticonvulsant activity in albino CF1 mouse assessed as protection against maximal electroshock-induced seizures at 300 mg/kg, ip measured after 0.5 hr; format: functional, organism-based; set-up: dose 300 mg/kg; procedure, shortened: as §1
[6] = tested on: Mus musculus; assay: Anticonvulsant activity in albino CF1 mouse assessed as protection against maximal electroshock-induced seizures at 300 mg/kg, ip measured after 4 hrs; format: functional, organism-based; set-up: dose 300 mg/kg; procedure, shortened: as §1
[7] = tested on: Mus musculus; assay: Neurotoxicity in ip dosed albino CF1 mouse assessed as time to peak effect by rotorod test; format: toxicity, organism-based; conditions: in vivo
[8] = tested on: Mus musculus; assay: Anticonvulsant activity against 6 Hz psychomotor seizure in ip dosed albino CF1 mouse by minimal clonic seizure test; format: functional
[9] = tested on: Mus musculus; assay: Anticonvulsant activity against 6 Hz psychomotor seizure in ip dosed albino CF1 mouse assessed as time to peak effect by minimal clonic seizure test; format: functional
[10] = tested on: Mus musculus; assay: Anticonvulsant activity in albino CF1 mouse assessed as assessed as protection against 6 Hz psychomotor seizure at 100 mg/kg, ip after 4 hrs by minimal clonic seizure test; format: functional; conditions: route intraperitoneal
Procedure, shortened: (§2)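 Male CF-1 mice, groups of four, dosed ip in 0.5% methylcellulose/water suspension, then challenged by 6-Hz corneal stimulation at 32 mA (0.2 ms pulses, 3 s, constant current) at 0.25, 0.5, 1, 2 or 4 h; count of mice out of four protected from stunned posture/clonic seizure.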

[11] = tested on: Mus musculus; assay: Anticonvulsant activity in albino CF1 mouse assessed as assessed as protection against 6 Hz psychomotor seizure at 100 mg/kg, ip after 2 hrs by minimal clonic seizure test; format: functional; conditions: route intraperitoneal; procedure, shortened: as §2
[12] = tested on: Mus musculus; assay: Anticonvulsant activity in albino CF1 mouse assessed as assessed as protection against 6 Hz psychomotor seizure at 100 mg/kg, ip after 1 hr by minimal clonic seizure test; format: functional; conditions: route intraperitoneal; procedure, shortened: as §2
[13] = tested on: Mus musculus; assay: Anticonvulsant activity in albino CF1 mouse assessed as assessed as protection against 6 Hz psychomotor seizure at 100 mg/kg, ip after 0.25 hr by minimal clonic seizure test; format: functional; conditions: route intraperitoneal; procedure, shortened: as §2
[14] = tested on: Rattus norvegicus; assay: Anticonvulsant activity in albino Sprague-Dawley rat assessed as protection against maximal electroshock-induced seizures at 30 mg/kg, po measured after 4 hrs; format: functional
Procedure, shortened: (§3)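 Male Sprague-Dawley rats, four per group, dosed p.o. at 30 mg/kg in 0.5% methylcellulose/water suspension; MES test at 0.25, 0.5, 1, 2 and 4 h, motor impairment examined in parallel; number of rats out of four protected.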

[15] = tested on: Rattus norvegicus; assay: Anticonvulsant activity in albino Sprague-Dawley rat assessed as protection against maximal electroshock-induced seizures at 30 mg/kg, po measured after 2 hrs; format: functional; procedure, shortened: as §3
[16] = tested on: Rattus norvegicus; assay: Anticonvulsant activity in albino Sprague-Dawley rat assessed as protection against maximal electroshock-induced seizures at 30 mg/kg, po measured after 1 hr; format: functional; procedure, shortened: as §3
[17] = tested on: Rattus norvegicus; assay: Anticonvulsant activity in albino Sprague-Dawley rat assessed as protection against maximal electroshock-induced seizures at 30 mg/kg, po measured after 0.5 hr; format: functional; procedure, shortened: as §3
[18] = tested on: Rattus norvegicus; assay: Anticonvulsant activity in albino Sprague-Dawley rat assessed as protection against maximal electroshock-induced seizures at 30 mg/kg, po measured after 0.25 hr; format: functional; procedure, shortened: as §3
[19] = tested on: Mus musculus; assay: Neurotoxicity in albino CF1 mouse assessed as minimum motor impairment at 300 mg/kg, ip measured after 4 hrs by rotorod test; format: toxicity, organism-based; set-up: dose 300 mg/kg, route intraperitoneal; conditions: in vivo; procedure, shortened: as §1
[20] = tested on: Mus musculus; assay: Neurotoxicity in albino CF1 mouse assessed as minimum motor impairment at 300 mg/kg, ip measured after 0.5 hr by rotorod test; format: toxicity, organism-based; set-up: dose 300 mg/kg, route intraperitoneal; conditions: in vivo; procedure, shortened: as §1
[21] = tested on: Mus musculus; assay: Anticonvulsant activity in albino CF1 mouse assessed as assessed as protection against 6 Hz psychomotor seizure at 100 mg/kg, ip after 0.5 hr by minimal clonic seizure test; format: functional; conditions: route intraperitoneal; procedure, shortened: as §2
[22] = tested on: Mus musculus; assay: Anticonvulsant activity in ip dosed albino CF1 mouse assessed as protection against maximal electroshock-induced seizures in half or more animals measured after 4 hrs; format: functional; conditions: read-out: MED; procedure, shortened: as §1
[23] = tested on: Mus musculus; assay: Anticonvulsant activity in ip dosed albino CF1 mouse assessed as protection against maximal electroshock-induced seizures in half or more animals measured after 0.5 hr; format: functional; conditions: read-out: MED; procedure, shortened: as §1
[24] = tested on: Rattus norvegicus; assay: Neurotoxicity in po dosed albino Sprague-Dawley rat assessed as time to peak effect by rotorod test; format: toxicity, organism-based; conditions: in vivo
[25] = tested on: Rattus norvegicus; assay: Anticonvulsant activity against […] subcutaneous pentylenetetrazole-induced convulsion in po dosed albino Sprague-Dawley rat assessed as time to peak effect; format: functional
[26] = tested on: Rattus norvegicus; assay: Anticonvulsant activity against maximal electroshock-induced seizures in po dosed albino Sprague-Dawley rat assessed as time to peak effect; format: functional
[27] = tested on: Rattus norvegicus; assay: Anticonvulsant activity in po dosed albino Sprague-Dawley rat assessed as protection against subcutaneous pentylenetetrazole-induced convulsion; format: functional
[28] = tested on: Rattus norvegicus; assay: Protection index, ratio of TD50 for neurotoxicity in po dosed albino Sprague-Dawley rat by rotorod test to ED50 for anticonvulsant activity in po dosed albino Sprague-Dawley rat by MES test; format: functional
[29] = Neurotoxicity in po dosed albino Sprague-Dawley rat assessed as minimum motor impairment by rotorod test; format: toxicity, organism-based; conditions: in vivo
[30] = tested on: Rattus norvegicus; assay: Protection index, ratio of TD50 for neurotoxicity in po dosed albino Sprague-Dawley rat by rotorod test to ED50 for anticonvulsant activity in po dosed albino Sprague-Dawley rat by scPTZ test; format: functional
Procedure, shortened: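 Male Sprague-Dawley rats, compound suspended in 0.5% methylcellulose/water and given orally; tested at the time of peak effect. scPTZ: 70 mg/kg pentylenetetrazole sc; the end-point is clonic seizures lasting at least 5 s. Rotarod: motor impairment is failure to keep balance for 1 min in each of three trials. Groups of at least eight rats received several doses until at least three points fell within 10–90% effect. ED50, TD50 and 95% confidence intervals were derived by regression; PI = TD50/ED50.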

[31] = tested on: Rattus norvegicus; assay: Anticonvulsant activity in po dosed albino Sprague-Dawley rat assessed as protection against maximal electroshock-induced seizures; format: functional
[32] = tested on: Mus musculus; assay: Anticonvulsant activity in ip dosed albino CF1 mouse assessed as protection against subcutaneous pentylenetetrazole-induced convulsion in half or more animals measured after 4 hrs; format: functional; conditions: albino CF1, 4 h, read-out: MED; procedure, shortened: as §1
[33] = tested on: Mus musculus; assay: Anticonvulsant activity in ip dosed albino CF1 mouse assessed as protection against subcutaneous pentylenetetrazole-induced convulsion in half or more animals measured after 0.5 hr; format: functional; conditions: albino CF1, 0.5 h, read-out: MED; procedure, shortened: as §1
[34] = Neurotoxicity in ip dosed albino CF1 mouse by rotorod test; format: toxicity, organism-based; conditions: in vivo
[35] = tested on: Mus musculus; assay: Toxicity in albino CF1 mouse assessed as diarrhea at 300 mg/kg, ip measured after 4 hrs by rotorod test; format: organism-based; set-up: dose 300 mg/kg, route intraperitoneal; conditions: in vivo

O=C1CC(c2ccc(Cl)cc2)C(=O)N1CN1CCN(c2ccccc2Cl)CC1 (racemic)
MED [1]: 300 mg/kg | MED [2]: 300 mg/kg | Activity [3]: inactive | Activity [4]: inactive | Activity [5]: inactive | Activity [6]: inactive

O=C1CC(c2ccccc2)C(=O)N1CN1CCN(c2ncccn2)CC1 (racemic)
Time [7]: 1 h | ED50 [8]: 103 mg/kg | Time [9]: 1 h | Activity [10]: 0% | Activity [11]: 50% | Activity [12]: 50% | Activity [13]: 75% | Activity [14]: inactive | Activity [15]: inactive | Activity [16]: inactive | Activity [17]: inactive | Activity [18]: inactive | Activity [19]: Non-toxic | Activity [20]: Non-toxic | Activity [3]: inactive | Activity [4]: inactive | Activity [5]: inactive | Activity [6]: inactive | Activity [21]: 50%

O=C1CC(c2ccc(Cl)cc2)C(=O)N1CN1CCC(Cc2ccccc2)CC1 (racemic)
Activity [10]: 25% | Activity [11]: 75% | Activity [12]: 0% | Activity [13]: 0% | Activity [19]: Non-toxic | Activity [20]: Non-toxic | Activity [3]: inactive | Activity [4]: inactive | minimal effective dose [22]: 100 mg/kg | Activity [5]: inactive | Activity [21]: 0%

O=C1CC(c2ccccc2)C(=O)N1CN1CCC(Cc2ccccc2)CC1 (racemic)
Activity [10]: 0% | Activity [11]: 25% | Activity [12]: 25% | Activity [13]: 0% | Activity [19]: Non-toxic | Activity [20]: Non-toxic | Activity [3]: inactive | Activity [4]: inactive | minimal effective dose [23]: 100 mg/kg | minimal effective dose [22]: 300 mg/kg | Activity [21]: 0%

CCCC(CCC)C(=O)O [VALPROIC ACID]
Time [24]: 1 h | Time [25]: 1 h | Time [26]: 1 h | ED50 [27]: 646 mg/kg

O=C1NC(=O)C(c2ccccc2)(c2ccccc2)N1 [PHENYTOIN]
Time [24]: 1 h | Time [25]: 1 h | Time [26]: 1 h | Ratio TD50/ED50 [28]: >3.6 | TD50 [29]: > 100 mg/kg | ED50 [27]: > 500 mg/kg | Activity [14]: 75% | Activity [15]: 75% | Activity [16]: 75% | Activity [17]: 100% | Activity [18]: 25% | MED [1]: 100 mg/kg | MED [2]: 100 mg/kg | Activity [3]: inactive | Activity [4]: inactive | minimal effective dose [23]: 30 mg/kg | minimal effective dose [22]: 30 mg/kg

CCC1(C)CC(=O)NC1=O (stereo unspecified) [ETHOSUXIMIDE]
Time [24]: 1 h | Time [25]: 1 h | Time [26]: 1 h | Ratio TD50/ED50 [30]: >2.99 | TD50 [29]: > 500 mg/kg | ED50 [31]: > 500 mg/kg | Activity [19]: Non-toxic | Activity [20]: Non-toxic | minimal effective dose [32]: 300 mg/kg | minimal effective dose [33]: 100 mg/kg | Activity [5]: inactive | Activity [6]: inactive

CC[C@@H](C(N)=O)N1CCCC1=O
TD50 [34]: > 500 mg/kg | Time [7]: 1 h | Time [9]: 1 h

O=C1CC(c2ccccc2Cl)C(=O)N1CN1CCN(c2ncccn2)CC1 (racemic)
Activity [14]: inactive | Activity [15]: inactive | Activity [16]: inactive | Activity [17]: inactive | Activity [18]: inactive | MED [35]: 300 mg/kg | Activity [20]: Non-toxic | Activity [3]: inactive | Activity [4]: inactive | minimal effective dose [22]: 100 mg/kg | Activity [5]: inactive

O=C1CC(c2cccc(Cl)c2)C(=O)N1CN1CCN(c2cccc(C(F)(F)F)c2)CC1 (racemic)
MED [1]: 300 mg/kg | MED [2]: 300 mg/kg | Activity [3]: inactive | Activity [4]: inactive | minimal effective dose [23]: 100 mg/kg | minimal effective dose [22]: 100 mg/kg

COc1ccccc1N1CCN(CN2C(=O)CC(c3cccc(Cl)c3)C2=O)CC1 (racemic)
MED [1]: 300 mg/kg | MED [2]: 300 mg/kg | Activity [3]: inactive | Activity [4]: inactive | Activity [5]: inactive | Activity [6]: inactive
